These results are taken from ChEMBL document CHEMBL1144265, “Syntheses of 2,4,6-trisubstituted triazines as antimalarial agents” (Bioorg Med Chem Lett, 2005).

≈ marks a conversion by molar mass, not a printed value.

The nature of series [1]: In vitro PKa value was determined. It counts as physicochemical.
A short description of series [2]: Partition coefficient (logP). It counts as physicochemical. The following applies: octanol/water.
The next series relates to Plasmodium falciparum. The experiment in a line: In vitro minimum inhibiting concentration for schizont maturation from ring stage parasite over 40 hrs. It counts as functional. The method in brief: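 P. falciparum NF-54 kept in RPMI-1640 with 25 mM HEPES and 1% D-glucose. Rieckmann microassay: compound at […] in duplicate wells with parasitized cells, 37 °C in a candle jar for 36–40 h. Giemsa-stained smears were read by microscopy for ring-to-trophozoite/schizont maturation. MIC taken as the concentration that blocks complete maturation to schizonts.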

As a reminder, the pKa is the pH at which an ionisable group is half protonated. What is called logP is the decadic logarithm of the partition coefficient of the neutral form, usually between octanol and water. High values mean a more lipophilic compound, low ones a more hydrophilic compound. For orientation: MIC means the lowest concentration that inhibits growth of the organism. A higher MIC goes with a need for much substance. `O=[N+]([O-])c1ccc(Nc2nc(N3CCN(Cc4ccccc4)CC3)nc(N3CCN(Cc4ccccc4)CC3)n2)cc1` yielded a pKa in series [1] of 2.12. For the same compound, the logP in series [2] stood at 0.92. The compound also showed a minimal inhibitory concentration (MIC) in the series on Plasmodium falciparum of 2 µg/mL (≈ 3.54 µM).
The like results for `CCN(CC)c1nc(Nc2ccc([N+](=O)[O-])cc2)nc(N(CC)CC)n1` were, in that order, 3.05, 2.06 and 10 µg/mL (≈ 27.8 µM).
Compound `CC(C)(C)Nc1nc(Nc2ccc([N+](=O)[O-])cc2)nc(NC(C)(C)C)n1` had a pKa in series [1] of 3.68. In series [2], this compound showed a logP of 2.84. In the series on Plasmodium falciparum, this compound gave an MIC of 50 µg/mL (≈ 139 µM).
With `O=[N+]([O-])c1ccc(Nc2nc(NCCCn3ccnc3)nc(NCCCn3ccnc3)n2)cc1`, the pKa in series [1] came out at 1.96. Further, in series [2], the logP was 0.345. For the same compound, the MIC in the series with Plasmodium falciparum worked out at 1 µg/mL (≈ 2.16 µM).
The like results for `O=[N+]([O-])c1ccc(Nc2nc(N3CCCCC3)nc(N3CCCCC3)n2)cc1` were, in that order, 3.95, 2.54 and 50 µg/mL (≈ 130 µM).
The like results for `O=[N+]([O-])c1ccc(Nc2nc(NCc3ccccc3)nc(NCc3ccccc3)n2)cc1` were, in that order, 2.88, 1.68 and 10 µg/mL (≈ 23.4 µM).
The corresponding values for `CC1(C)N=C(N)N=C(N)N1c1ccc(Cl)cc1` [CYCLOGUANIL] are 3.82, 2.94 and 64 µg/mL (≈ 254 µM).
Regarding `CCCCNc1nc(NCCCC)nc(Nc2ccc([N+](=O)[O-])cc2)n1`, the pKa in series [1] stood at 2.32. This compound registered a logP in series [2] of 0.396. In the series on Plasmodium falciparum, this compound registered an MIC of 2 µg/mL (≈ 5.56 µM).
The corresponding values for `O=[N+]([O-])c1ccc(Nc2nc(N3CCCC3)nc(N3CCCC3)n2)cc1` are 3.62, 2.46 and 50 µg/mL (≈ 141 µM).
For `O=[N+]([O-])c1ccc(Nc2nc(N3CCc4cccnc4C3)nc(N3CCc4cccnc4C3)n2)cc1`, in series [1], the pKa was determined as 2.94. In series [2], this compound gave a logP of 1.64. This compound also registered an MIC against Plasmodium falciparum of 10 µg/mL (≈ 20.8 µM).
The compound `O=[N+]([O-])c1ccc(Nc2nc(NCCO)nc(NCCO)n2)cc1` yielded a pKa in series [1] of 2.86. Further, the logP in series [2] is -0.56. The compound also came in with an MIC with Plasmodium falciparum of 50 µg/mL (≈ 149 µM).
Consider `O=[N+]([O-])c1ccc(Nc2nc(N3CCN(c4ccccc4)CC3)nc(N3CCN(c4ccccc4)CC3)n2)cc1`, for which, in series [1], the pKa is 2.86. In addition, in series [2], the logP turned out to be 1.64. Besides, the MIC with Plasmodium falciparum came out at 10 µg/mL (≈ 18.6 µM).
`CN1CCN(c2nc(Nc3ccc([N+](=O)[O-])cc3)nc(N3CCN(C)CC3)n2)CC1` showed a pKa in series [1] of 1.88. This compound came in with a logP in series [2] of 0.228. Besides, in the series on Plasmodium falciparum, the MIC came out at 1 µg/mL (≈ 2.42 µM).
In the case of `O=[N+]([O-])c1ccc(Nc2nc(NC3CCCCCC3)nc(NC3CCCCCC3)n2)cc1`, in series [1], the pKa turned out to be 2.64. The same compound showed a logP in series [2] of 0.372. This compound returned an MIC in the series on Plasmodium falciparum of 2 µg/mL (≈ 4.55 µM).
In series [1], `O=[N+]([O-])c1ccc(Nc2nc(Nc3cccc(F)c3)nc(Nc3cccc(F)c3)n2)cc1` came in with a pKa of 3.13. Also, in series [2], the logP was 1.94. In the series on Plasmodium falciparum, this compound displayed an MIC of 10 µg/mL (≈ 23 µM).
Turning to `O=[N+]([O-])c1ccc(Nc2nc(N3CCOCC3)nc(N3CCOCC3)n2)cc1`, in series [1], the pKa turned out to be 2.98. In series [2], this compound yielded a logP of -0.06. The compound also returned an MIC against Plasmodium falciparum of 10 µg/mL (≈ 25.8 µM).
The like results for `O=[N+]([O-])c1ccc(Nc2nc(NC3CCCCC3)nc(NC3CCCCC3)n2)cc1` were, in that order, 2.58, 0.356 and 1 µg/mL (≈ 2.43 µM).
